Laboratory results from ChEMBL document CHEMBL5370647 (J Med Chem, 2023).
Values after ≈ are worked out from the molar mass of the structure shown.

Legend:
[1] = test system: Mycobacterium tuberculosis; experiment: Antitubercular activity against non-replicating Mycobacterium tuberculosis H37Rv expressing luxCDAB assessed as inhibition of bacterial growth incubated for 7 days under hypoxia conditions followed by incubation in normoxia conditions for 5 days by luminescence based analysis; type: functional; details: 288 h, time 12 day
TGF-beta receptor type-1 = target: T1, TGF-beta receptor type-1 (Homo sapiens, UniProt P36897); experiment: Binding affinity to wild type human partial length TGFBR1 (D179 to M503 residues) expressed in bacterial expression system by KINOMEscan assay
T1 sequence (P36897 whole entry): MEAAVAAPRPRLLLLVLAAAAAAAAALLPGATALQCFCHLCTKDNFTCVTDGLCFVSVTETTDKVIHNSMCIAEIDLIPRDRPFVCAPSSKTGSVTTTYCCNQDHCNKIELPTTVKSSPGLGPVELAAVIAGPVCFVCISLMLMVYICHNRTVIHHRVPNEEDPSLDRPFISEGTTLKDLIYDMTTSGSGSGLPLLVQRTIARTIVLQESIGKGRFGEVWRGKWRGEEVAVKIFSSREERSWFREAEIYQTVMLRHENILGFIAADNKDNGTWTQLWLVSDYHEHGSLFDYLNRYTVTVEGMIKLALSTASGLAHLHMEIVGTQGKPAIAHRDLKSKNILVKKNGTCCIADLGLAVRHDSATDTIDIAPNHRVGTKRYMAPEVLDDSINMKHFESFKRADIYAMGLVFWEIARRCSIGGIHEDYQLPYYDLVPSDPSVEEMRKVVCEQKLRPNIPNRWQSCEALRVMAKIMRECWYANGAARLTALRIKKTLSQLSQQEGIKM

[2] = Metabolic stability of the compound in CD-1 mouse liver microsomes assessed as parent compound remaining at 5 uM preincubated for 5 mins followed by NADPH addition and measured after 30 mins by LC-TOF/MS analysis; type: ADME, Microsome; details: time 35 min, read-out: Stability
Outline: (§1)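 Mouse liver microsomes incubated with compound in the presence of NADPH. Read-out is % parent compound remaining after 30 min.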

[3] = Metabolic stability of the compound in CD-1 mouse liver microsomes at 5 uM by LC-TOF/MS analysis; type: ADME, Microsome; outline: as §1
[4] = test system: Mycobacterium tuberculosis; experiment: Antitubercular activity against Mycobacterium tuberculosis H37Rv constitutively expressing GFP assessed as inhibition of bacterial growth at 20 uM incubated for 7 days by fluorescence based analysis; type: functional; details: 168 h, time 7 day
[5] = test system: Mycobacterium tuberculosis; experiment: Antitubercular activity against replicating Mycobacterium tuberculosis H37Rv constitutively expressing GFP assessed as inhibition of bacterial growth under normoxia conditions incubated for 3 weeks by spot assay; type: functional; details: 504 h
[6] = AUC(last) in CD-1 mouse at 10 mg/kg, po by LC/MS/MS analysis; type: ADME, organism-based; parameters: dose 10 mg/kg, route po; details: in vivo
Outline: (§2)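 CD1 mice dosed orally at 10 mg/kg (snapshot PK study). Plasma levels followed over 5 h by LC/MS/MS. T1/2, Cmax and AUC_last derived from the plasma profile.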

[7] = Half life in CD-1 mouse at 10 mg/kg, po by LC/MS/MS analysis; type: ADME, organism-based; details: in vivo; outline: as §2
[8] = Cmax in CD-1 mouse at 10 mg/kg, po by LC/MS/MS analysis; type: ADME, organism-based; parameters: dose 10 mg/kg, route po; details: in vivo; outline: as §2
[9] = test system: Mycobacterium tuberculosis; experiment: Antitubercular activity against non-replicating Mycobacterium tuberculosis H37Rv constitutively expressing GFP assessed as inhibition of bacterial growth incubated for 7 days under hypoxic condition followed by incubation in aerobic conditions for 1 to 5 days by spot assay; type: functional; details: time 8-12 day

Row | Structure (SMILES) | MIC50 [1] [µM] | MIC90 [1] [µM] | Kd (TGF-beta receptor type-1) [µM] | inhibition at 20 µM [4] [%] | MIC90 [5] [µM] | further results
1 | Cc1cccc(-c2nc(Nc3ccc4scnc4c3)c3ccccc3n2)n1 | < 0.3 | 1.3 (≈ 0.48 µg/mL) | > 10 |  |  | 
2 | Cc1cccc(-c2nc(N(C)c3ccc4ncsc4c3)c3ccccc3n2)n1 | < 0.3 | 1.3 (≈ 0.499 µg/mL) | > 10 |  |  | 
3 | Cc1cccc(-c2nc(Nc3ccc4nnn(C)c4c3)c3ccccc3n2)n1 | < 0.3 | 0.3 (≈ 0.11 µg/mL) | > 10 |  |  | remaining at 0.5 h, 5 µM [2]: 15%; Stability [3]: Stable
4 | Cc1cccc(-c2nc(Nc3ccc4c(c3)nnn4C)c3ccccc3n2)n1 | < 0.3 | 1.3 (≈ 0.478 µg/mL) | > 10 |  |  | remaining at 0.5 h, 5 µM [2]: 28%; Stability [3]: Stable
5 | COc1ccc(Nc2nc(-c3cccc(C)n3)nc3ccccc23)cc1 | < 0.3 | 1.3 (≈ 0.445 µg/mL) | > 10 |  |  | 
6 | Cc1ccc(NC(=O)c2ccnc(N3CCN(C)CC3)c2)cc1-c1ccc(C(=O)NCC2CC2)cc1 |  |  |  | > 90 | 6 (≈ 2.9 µg/mL) | MIC50 [5]: 4 µM (≈ 1.93 µg/mL)
7 | Cc1cccc(-c2nc(Nc3ccc4ccsc4c3)c3ccccc3n2)n1 | < 0.3 | 0.3 (≈ 0.111 µg/mL) | > 10 |  |  | remaining at 0.5 h, 5 µM [2]: 8%; Stability [3]: Stable
8 | Cc1cccc(-c2nc(Nc3ccc4nc(C)sc4c3)c3ccccc3n2)n1 | < 0.3 | 0.3 (≈ 0.115 µg/mL) | > 10 |  |  | remaining at 0.5 h, 5 µM [2]: 18%; Stability [3]: Stable
9 | Cc1cccc(-c2nc(Oc3ccc4scnc4c3)c3ccccc3n2)n1 | < 0.3 | 0.3 (≈ 0.111 µg/mL) | > 10 |  |  | 
10 | Cc1cccc(-c2nc(Nc3ccc4c(c3)OCO4)c3ccccc3n2)n1 | < 0.3 | 1.3 (≈ 0.463 µg/mL) |  |  |  | remaining at 0.5 h, 5 µM [2]: 30%; Stability [3]: Stable; AUClast [6]: 250 ng·h/mL; t1/2 [7]: 3.4 h; Cmax [8]: 75 ng/mL
11 | Cn1cncc1-c1ccc2ncnc(Nc3ccc(OCc4ccccc4)cc3)c2c1 |  |  |  | > 90 | 5 (≈ 2.04 µg/mL) | MIC50 [5]: 5 µM (≈ 2.04 µg/mL); MIC90 [9]: 11 µM (≈ 4.48 µg/mL)
12 | Nc1nc(-c2ccccn2)c(-c2ccnc3ccccc23)s1 |  |  |  | > 90 | 20 (≈ 6.09 µg/mL) | MIC50 [5]: 13 µM (≈ 3.96 µg/mL); MIC90 [9]: > 20 µM
13 | Cc1cccc(-c2nc(Nc3ccc4nn[nH]c4c3)c3ccccc3n2)n1 | 1.3 (≈ 0.459 µg/mL) | 5 (≈ 1.77 µg/mL) | > 10 |  |  | 
14 | Cn1cncc1-c1cc2c(Nc3ccc(OCc4ccccc4)cc3)ncnc2cn1 |  |  |  | > 90 | > 20 | MIC50 [5]: 5 µM (≈ 2.04 µg/mL)
15 | Cc1cccc(-c2nc(Oc3ccc4ncsc4c3)c3ccccc3n2)n1 | < 0.3 | 0.3 (≈ 0.111 µg/mL) | > 10 |  |  | 
16 | CO[C@H]1/C=C/O[C@@]2(C)Oc3c(C)c(O)c4c(O)c(c(/C=N/N5CCN(C)CC5)c(O)c4c3C2=O)NC(=O)/C(C)=C\C=C\[C@H](C)[C@H](O)[C@@H](C)[C@@H](O)[C@@H](C)[C@H](OC(C)=O)[C@@H]1C [RIFAMPIN] |  |  |  |  |  | MIC90 [9]: 0.4 µM (≈ 0.329 µg/mL)
17 | Fc1ccc(-c2c(-c3ccccn3)nc3n2CCS3)cc1 |  |  |  | > 90 | > 20 | MIC50 [5]: 9 µM (≈ 2.68 µg/mL)
18 | Cc1cccc(-c2nc(Nc3ccc4occc4c3)c3ccccc3n2)n1 | < 0.3 | 1.3 (≈ 0.458 µg/mL) | > 10 |  |  | 
19 | Cc1cccc(-c2nc(Nc3ccc4c(c3)ncn4C)c3ccccc3n2)n1 | 1.3 (≈ 0.476 µg/mL) | 5 (≈ 1.83 µg/mL) | > 10 |  |  | 
20 | Cc1cccc(-c2nc(Nc3ccc4nn(C)nc4c3)c3ccccc3n2)n1 | < 0.3 | 0.3 (≈ 0.11 µg/mL) | > 10 |  |  | remaining at 0.5 h, 5 µM [2]: 30%; Stability [3]: Stable; AUClast [6]: 440 ng·h/mL; t1/2 [7]: 4.6 h; Cmax [8]: 150 ng/mL
21 | CN1CCN(Cc2cccc(-c3ccc4c(Nc5ccc(Oc6ccccc6)cc5)ccnc4c3)c2)CC1 |  |  |  | > 90 | 11 (≈ 5.51 µg/mL) | MIC90 [9]: 6 µM (≈ 3 µg/mL)
22 | CS(=O)(=O)CCNCc1coc(-c2ccc3ncnc(Nc4ccc(OCc5ccccc5)cc4)c3c2)c1 [GW566221A] |  |  |  | > 90 | 3 (≈ 1.59 µg/mL) | MIC90 [9]: 7 µM (≈ 3.7 µg/mL)
